# The list is not random: actives were taken first. Their share in the collection is about 2.2%.
# APP transl inh – inhibitors of APP translation via 5'UTR reporter, primary screen, APP 5'UTR luciferase, SH-SY5Y cells; SH-SY5Y APP 5'UTR-luciferase reporter, luminescence; AID 1285, 2008; hit rate 0.82% among 190,000; inhibition, % at 2 µM;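 active = inhibition above a set limit, derived from the sample mean plus 3 SD, cut at about 45% in these data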
# MT stabilize HCS – microtubule stabilizers in HeLa cells, primary screen, imaging, high-content imaging. hit rate 0.83% among 200,000. AID 2205, 2009. HeLa tubulin immunostaining HCS, 24 h; share of cells brighter than vehicle mean+2SD. % tubulin-high responders, % at 10 µM;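 active = plate Z-score above 3 for both tubulin-high and condensed-nucleus cell shares, with cell loss under 80%, at 10 µM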;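 also: anti alpha tubulin signal scored within the nucleus-defined area of each cell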
# IEC-6 tox – cytotoxicity in IEC-6 intestinal epithelial cells, primary screen, cytotoxicity control for KLF5 inhibitor project, cell-based, luminescence; hit rate 0.78% among 290,000; AID 1825, 2009; inhibition, % at 5 µM; IEC-6 cytotoxicity, luminescence viability;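 also: 0% = plate median of test compound wells and 100% = cytotoxic reference compound wells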
# Ba/F3 V617F tox – reduced viability of JAK2V617F-dependent Ba/F3 cells, primary screen, JAK2V617F inhibitor project, cell-based, Ba/F3 EpoR-JAK2V617F, luminescence; ATP luminescence; inhibition, % at 5.6 µM; hit rate 1.1% among 220,000; AID 1446, 2008;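 active = inhibition above the campaign mean plus 3 SD over all tested compounds, cut at about 24% in these data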;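 also: cytokine-independent growth of Ba/F3 cells driven by EpoR plus mutant JAK2; 0% = DMSO-treated cells and 100% = JAK inhibitor I control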
# bCat nuc transl – modulators of beta-catenin nuclear translocation, primary screen, imaging, HeLa cells, immunofluorescence, high-content; nuclear translocation activity, % at 5 µM; hit rate 0.3% among 190,000;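 active = nuclear translocation activity above 50% at 5 µM, with a well cell count of 50 or more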;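 also: per-cell ratio of nuclear to cytoplasmic median beta-catenin stain intensity; plate controls were DMSO negative control for no effect and GSK-3 inhibitor IX positive control for full effect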
#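 Signal – beta-catenin immunofluorescence imaging with DAPI · Test system – human HeLa cell line · Dosing – 5 µM primary single dose, 0.1% DMSO, 0.02–20 µM confirmation series · Measure – % activation, nuclear-to-cytoplasmic median beta-catenin signal ratio per cell · Incubation – 24 h compound exposure at 37°C, 5% CO2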
# BaF3 tox – parental Ba/F3 cell viability inhibition, counter-screen for JAK2V617F inhibitor project, murine pro-B, CellTiter-Glo luminescence; CellTiter-Glo ATP luminescence; inhibition, % at 5.6 µM; hit rate 1.1% among 220,000; AID 1486, 2009;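 active = inhibition above a per-campaign cutoff, the mean inhibition of all tested compounds plus 3 SD, cut at about 27% in these data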;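 also: 0% = DMSO wells and 100% = JAK Inhibitor I control wells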
# IEC-6 tox confirm – cytotoxic compounds in IEC-6 epithelial cells, confirmation, cytotoxicity control, cell-based, luminescence | hit rate 63% among 1,900 | shares compounds with IEC-6 tox | AID 1907, 2009 | inhibition, % at 5 µM | IEC-6 rat intestinal epithelial viability;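 also: 0% = vehicle and 100% = reference cytotoxic drug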
# Starred values were filed as active, the others as inactive; · = no result given. Rule as the data show it, unless noted: active = inhibition above about 22%; inactive = the rest.
SMILES,APP transl inh,MT stabilize HCS,IEC-6 tox,Ba/F3 V617F tox,bCat nuc transl,BaF3 tox,IEC-6 tox confirm
Cc1ccc(Oc2nc3ccccn3c(=O)c2/C=C(\C#N)C(=O)NC2CCS(=O)(=O)C2)c(C)c1 (centres undefined),·,·,56.3*,·,·,·,34.1*
O=c1cc(-c2ccccc2Cl)oc2cc(O)cc(O)c12,-22.5,5.7,-1.7,4.3,·,7.6,·
COc1cc2nc(=S)n3[nH]c(CCn4nc(C)cc4C)nc3c2cc1OC,15.8,4.3,53.3*,3.6,-1.2,7.5,8.4
CCOC(=O)C(C)Oc1cccc2c(=O)n(CC(=O)NCc3ccccc3)ccc12 (centres undefined),·,·,81.5*,72.8*,50.7*,76.2*,58.1*
C=CCn1cccc(C(=O)Nc2ccc(F)cc2)c1=O,·,·,-7.1,·,·,·,·
CCOc1ccc(/C=N/Nc2ccc(Cl)nn2)c(O)c1,·,·,93.7*,·,·,·,4.6
COc1ccccc1/C=C/C(=O)Nc1ccc2c(c1)OCCO2,-134.0,24.4*,24.7*,3.1,72.8*,12.0,18.8
CCN(CC)c1ccc2cc(-c3nc4ccccc4[nH]3)c(=O)oc2c1,-185.2,18.4,4.6,-0.7,0.8,1.9,·
O=C(Nc1nc2c(F)cccc2s1)c1ccc([N+](=O)[O-])o1,·,·,40.3*,·,·,·,15.2
O=C(Nc1ccc(S(=O)(=O)N2CCCCCC2)cc1)c1[nH]ncc1[N+](=O)[O-],·,·,29.1*,·,·,·,7.4
COC(CSc1nc(N)c2c3c(sc2n1)CN(C)CC3)OC,·,·,-1.5,·,·,·,·
Cc1[nH]c2ccccc2c1CCN(Cc1cccnc1)C(=S)Nc1ccc(F)cc1,-16.1,1.2,-5.0,17.8,0.5,24.1,·
COc1ccc(C)cc1NC(=O)CNC(c1ccccc1)c1ccc(C)cc1 (centres undefined),·,·,68.6*,·,·,·,50.8*
Cc1cccn2c(=O)c3cc(C(=O)NC4CCS(=O)(=O)C4)n(Cc4ccccc4)c3nc12 (centres undefined),·,·,-1.5,·,·,·,·
COc1ccc(C(=O)C(/C=N/O)=N/Nc2ccc(F)cc2)cc1,-16.0,3.8,4.7,0.3,1.8,2.8,·
Cc1ccc(C(=O)Sc2cccccc2=O)cc1,·,·,99.1*,·,·,·,101.3*
Cc1nc(-c2ccc(Cl)cc2)sc1C1(C)CC(c2ccc(F)cc2)=NO1 (centres undefined),·,·,-2.1,·,·,·,·
COc1ccccc1-n1c(C)c(C(=O)O)c2cc(OC)c3ccccc3c21,·,·,-5.1,·,·,·,·
CCOc1ccc(-c2c[n+]3c(n2-c2ccccc2)CCCCC3)cc1,-22.0,2.8,25.1*,89.0*,-2.0,70.3*,18.9
Cc1ccc(NC(=O)c2nc(S(=O)(=O)Cc3ccccc3)ncc2Cl)cc1,·,·,97.0*,·,·,·,18.9
CCCNc1nc2c(c(=O)n(C)c(=O)n2C)n1CCc1ccccc1,-7.1,5.4,-0.1,-1.4,0.8,3.3,·
CCC(=O)OCC(=O)N=c1sccn1Cc1ccccc1Cl,·,·,-6.5,·,·,·,·
Cc1cccc(N(CC(=O)NCCc2ccccc2)C(=O)c2csnn2)c1,·,·,0.7,·,·,·,·
O=C1CCCN1c1ccc(S(=O)(=O)Nc2ccc3c(c2)OCCO3)cc1,38.9,5.1,78.6*,82.2*,·,72.7*,49.9*
Cc1[nH]c2ccccc2c1/C=N/Nc1nc(Nc2ccc(F)cc2)nc(N2CCOCC2)n1,12.6,5.6,56.0*,0.2,-6.5,10.0,96.2*
SMILES,APP transl inh,MT stabilize HCS,IEC-6 tox,Ba/F3 V617F tox,bCat nuc transl,BaF3 tox,IEC-6 tox confirm
Cc1cccc(NC(=O)Cn2cc(C(=O)C3CC3)c3ccccc32)c1C,·,·,28.6*,·,·,·,16.1
O=C(NCc1ccccc1Cl)C1CCC(=O)N(CC2CCCCC2)C1 (centres undefined),·,·,-1.6,·,·,·,·
COc1cc(-c2noc(C)c2C#Cc2ccc(N)cc2)cc(OC)c1OC,·,·,86.9*,·,·,·,63.9*
O=C(CN1CCN(Cc2ccccc2)CC1)N=Nc1c(O)[nH]c2ccccc12,9.4,1.6,22.9*,-1.0,-0.9,6.4,5.7
CC(C)(CNC(=O)c1cccc(NS(=O)(=O)c2ccc(Br)cc2)c1)N1CCOCC1,·,·,2.8,·,·,·,·
CC(C)c1ccc(Nc2ncccc2C(=O)O)cc1,-139.5,0.7,58.5*,7.0,1.2,10.8,26.3*

# Assay outcomes as filed in PubChem.
